{"data": "Published values collected from several papers", "target": "B2 bradykinin receptor (BDKRB2, Homo sapiens, UniProt P30411)", "Residues used in one study (P30411 1-391)": "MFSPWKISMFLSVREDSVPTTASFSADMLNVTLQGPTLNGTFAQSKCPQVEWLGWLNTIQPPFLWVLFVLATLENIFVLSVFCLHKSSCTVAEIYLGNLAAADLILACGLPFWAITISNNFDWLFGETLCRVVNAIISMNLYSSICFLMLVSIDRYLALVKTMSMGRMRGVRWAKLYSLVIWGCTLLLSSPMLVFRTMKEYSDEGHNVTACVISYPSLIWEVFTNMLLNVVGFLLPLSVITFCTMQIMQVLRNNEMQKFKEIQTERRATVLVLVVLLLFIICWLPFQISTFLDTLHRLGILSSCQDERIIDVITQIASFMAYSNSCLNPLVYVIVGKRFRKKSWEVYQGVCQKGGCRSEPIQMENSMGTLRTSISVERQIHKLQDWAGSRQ", "note": "Lines come from different studies, so protocols differ."}
{"Structure (SMILES)": "COCc1c(-c2cc3cc(C)cc(OC)c3s2)c2c(N)ncnn2c1CN1CCNC(=O)C1", "assay": "ligand displacement, radioligand", "conditions": "10 µM", "inhibition": "3%"}
{"Structure (SMILES)": "CCN(CC)CCCC[C@H](NC(=O)[C@H](CC(C)C)NC(=O)[C@H](C)NC(=O)[C@H](Cc1ccccc1)NC(=O)c1ccc(C(C)(C)C)cc1)C(=O)N[C@@H](CO)C(=O)OC", "assay": "ligand displacement, radioligand", "conditions": "10 µM", "inhibition": "-7%"}
{"Structure (SMILES)": "COc1ccc(S(=O)(=O)N2CCCCC2)cc1C", "assay": "ligand displacement, radioligand", "conditions": "10 µM", "inhibition": "< 30%"}
{"Structure (SMILES)": "CN(CCN1CCC(OC(=O)Nc2ccccc2-c2ccccc2)CC1)C(=O)c1ccc(CN2CCC(C(N)=O)CC2)cc1", "assay": "ligand displacement, radioligand", "conditions": "1 µM", "inhibition": "-6%"}
{"Structure (SMILES)": "C[C@H](C(=O)N[C@H]1COc2ccccc2[C@@H]1S(C)(=O)=O)c1ccc(F)cc1", "assay": "cell-free assay", "conditions": "10 µM", "inhibition": "8%"}
{"Structure (SMILES)": "CC(C)N1CCC[C@H]1CNC(=O)c1cn(C2CCCC2)c(=O)c2c1c1ccccc1n2C", "assay": "ligand displacement, radioligand", "conditions": "10 µM", "inhibition": "11%"}
{"Structure (SMILES)": "c1ccc(C(NCCNC(c2ccccc2)c2ccccc2)c2ccccc2)cc1", "assay": "cell-free assay", "conditions": "10 µM", "inhibition": "17%"}
{"Structure (SMILES)": "O=C(Nc1cccnn1)N1CCN([C@@H]2CCOc3cc(C(F)(F)F)ccc32)CC1", "assay": "cell-free assay", "conditions": "20 µM", "inhibition": "10%"}
